Data reported in ChEMBL document CHEMBL1157680, “Isoxazole analogues bind the system xc- transporter: structure-activity relationship and pharmacophore model” (Bioorg Med Chem, 2010).
Activity calls are given as the source filed them. No cut-off for these calls is given here.

What was measured:
[1] = target: T1, Cystine/glutamate transporter (Homo sapiens) (UniProt Q9UPY5); test: Inhibition of amino acid transport system xc- in human SNB19 cells assessed as [3H]L-glutamate uptake at 500 uM by liquid scintillation counting; type: cell-based; design: scale not given: the % may be the effect or the level left; conditions: SNB-19
T1 sequence (whole entry): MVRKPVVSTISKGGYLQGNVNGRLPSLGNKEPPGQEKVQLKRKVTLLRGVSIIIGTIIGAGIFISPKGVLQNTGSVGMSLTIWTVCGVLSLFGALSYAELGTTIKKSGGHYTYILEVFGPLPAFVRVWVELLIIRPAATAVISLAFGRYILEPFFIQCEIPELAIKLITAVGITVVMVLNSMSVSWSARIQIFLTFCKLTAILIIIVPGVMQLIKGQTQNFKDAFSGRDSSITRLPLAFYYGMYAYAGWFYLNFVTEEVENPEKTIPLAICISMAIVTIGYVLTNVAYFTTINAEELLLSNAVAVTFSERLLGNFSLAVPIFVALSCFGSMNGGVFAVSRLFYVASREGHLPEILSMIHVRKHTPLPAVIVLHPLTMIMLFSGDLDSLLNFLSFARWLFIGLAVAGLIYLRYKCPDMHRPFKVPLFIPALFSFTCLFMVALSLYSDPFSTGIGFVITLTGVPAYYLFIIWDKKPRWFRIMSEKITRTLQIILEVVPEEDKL
Outline: (§1)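 Confluent SNB-19 glioma monolayers were refed 2 h before assay, then preincubated 5 min at 30 °C in Na+-free HEPES-buffered Hank's (choline Cl, pH 7.4). Test agent was added together with L-[3H]-glutamate plus unlabeled L-Glu (10–500 μM final). After 5 min at 30 °C, ice-cold washes stopped uptake. Cells were lysed in 0.4 M NaOH and counted by LSC. Results are % of control uptake.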

[2] = target: T1, Cystine/glutamate transporter (Homo sapiens); test: Inhibition of [3H]L-glutamate uptake at amino acid transport system xc- in human SNB19 cells at 500 uM by liquid scintillation counting; type: cell-based; conditions: SNB-19; outline: as §1
[3] = target: T1, Cystine/glutamate transporter (Homo sapiens); test: Inhibition of amino acid transport system xc- in human SNB19 cells assessed as [3H]L-glutamate uptake at 250 uM by liquid scintillation counting; type: cell-based; design: scale not given: the % may be the effect or the level left; conditions: SNB-19; outline: as §1
[4] = target: T2, Cystine/glutamate transporter (Homo sapiens, UniProt Q9UPY5); test: Competitive inhibition of [3H]L-glutamate uptake at amino acid transport system xc- in human SNB19 cells by liquid scintillation counting; type: cell-based, SNB-19
T2 sequence (Q9UPY5 whole entry): T1 sequence (whole entry)
Outline: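 SNB-19 glioma monolayers were assayed in Na+-free choline-HEPES Hank's buffer, pH 7.4, at 30 °C. L-[3H]-glutamate with L-Glu (10–500 μM final) and inhibitor were added simultaneously for 5 min. Radioactivity in NaOH lysates was counted by LSC. Ki came from a replot of Km,app values, or from IC50 inhibition curves using the Cheng-Prusoff equation.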

[5] = target: T1, Cystine/glutamate transporter (Homo sapiens); test: Activity at amino acid transport system xc- in human SNB19 cells assessed as induction of L-glutamate efflux at 500 uM by fluorometric assay; type: cell-based; conditions: SNB-19
Outline: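 Paired SNB-19 coverslips were rinsed 10 min in Na+-free HBHS, then placed in a stirred cuvette (2 ml HBHS, 30 °C). NADP+ (1 mM) was added at 0 s and glutamate dehydrogenase (33 U) at 60 s, then the test substrate. L-Glu efflux was followed in real time as NADPH fluorescence. Triton X-100 (0.5%) gave total cellular L-Glu. Efflux was quantified from a cell-free standard curve.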

[6] = target: T2, Cystine/glutamate transporter; test: Inhibition of amino acid transport system xc- in human SNB19 cells assessed as [3H]L-glutamate uptake by liquid scintillation counting; type: cell-based, SNB-19
[7] = target: T1, Cystine/glutamate transporter (Homo sapiens); conditions: SNB-19, 500 uM
LRM55 = test: Inhibition of amino acid transport system xc- in rat LRM55 cells assessed as [3H]L-glutamate uptake at 500 uM by liquid scintillation counting; type: cell-based; design: scale not given: the % may be the effect or the level left

Row | Compound | Activity [1] [%] | Activity [3] [%] | further results
1 | Cc1nn(-c2ccccc2)c(=O)c2noc(C)c12 | 74 | – | inhibition [2]: 26%
2 | N[C@@H](Cc1c(C(=O)O)noc1COCc1ccccc1)C(=O)O (racemic) | – | 70 | –
3 | C/C(=N\Nc1ccc([N+](=O)[O-])cc1)c1c(C(=O)O)noc1C | 22 | – | Ki [4]: 60 µM; Activity [5]: inactive; inhibition [2]: 78%; IC50 [6]: 127 µM
4 | C/C(=N\Nc1cc(C(F)(F)F)cc(C(F)(F)F)c1)c1c(C(=O)O)noc1C | 14 | – | Ki [4]: 64 µM; Activity [5]: inactive; inhibition [2]: 86%; IC50 [6]: 129 µM
5 | N[C@@H](Cc1c(C(=O)O)noc1CCc1ccc2ccccc2c1)C(=O)O | – | 37 | Ki [4]: 52 µM; Activity [5]: inactive; inhibition [7]: Active
6 | Cc1ccc(-n2nc(C)c3c(C)onc3c2=O)cc1 | 94 | – | –
7 | Cc1onc(C(=O)O)c1CC(N)P(=O)(O)O (racemic) | – | 107 | –
8 | N[C@@H](Cc1c(C(=O)O)noc1CCc1cccc2ccccc12)C(=O)O | – | 47 | Ki [4]: 117 µM; Activity [5]: inactive
9 | C/C(=N\Nc1ccc([N+](=O)[O-])cc1[N+](=O)[O-])c1c(C(=O)O)noc1COCc1ccc2ccccc2c1 | 95 | – | –
10 | C/C(=N\Nc1ccc([N+](=O)[O-])cc1[N+](=O)[O-])c1c(C(=O)O)noc1CCc1ccc2ccccc2c1 | 45 | – | Ki [4]: 113 µM; Activity [5]: inactive; IC50 [6]: 225 µM
11 | Cc1nn(-c2ccc(F)cc2)c(=O)c2noc(C)c12 | 86 | – | –
12 | COCc1onc(C(=O)O)c1C[C@H](N)C(=O)O | – | 98 | –
13 | C/C(=N\Nc1ccc([N+](=O)[O-])cc1[N+](=O)[O-])c1c(C(=O)O)noc1C | 45 | 73 | Ki [4]: 147 µM; Activity [5]: inactive; IC50 [6]: 290 µM
14 | C/C(=N\Nc1ccccc1)c1c(C(=O)O)noc1C | 56 | – | inhibition [2]: 44%
15 | CCc1onc(C(=O)O)c1C[C@H](N)C(=O)O | – | 92 | –
16 | C/C(=N\NS(=O)(=O)c1ccccc1)c1c(C(=O)O)noc1C | – | 101 | –
17 | Cc1nn(-c2cc(Cl)cc(Cl)c2)c(=O)c2noc(C)c12 | 89 | – | –

Row | Compound | Activity [1] [%] | Activity [3] [%] | further results
18 | Cc1nn(-c2ccc(F)cc2F)c(=O)c2noc(C)c12 | 95 | – | –
19 | C/C(=N\NC(N)=O)c1c(C(=O)O)noc1C | – | 91 | –
20 | Cc1nn(-c2cccc([N+](=O)[O-])c2)c(=O)c2noc(C)c12 | 96 | – | –
21 | C/C(=N\NC(=O)Nc1ccccc1)c1c(C(=O)O)noc1C | – | 76 | –
22 | COc1ccc(-n2nc(C)c3c(C)onc3c2=O)cc1 | 92 | – | –
23 | COC(C)c1onc(C(=O)O)c1C[C@H](N)C(=O)O (mixture of isomers) | – | 115 | –
24 | Cc1nn(-c2ccc([N+](=O)[O-])cc2)c(=O)c2noc(C)c12 | 85 | – | inhibition [2]: 15%
25 | Cc1nn(-c2ccc(C(F)(F)F)cc2)c(=O)c2noc(C)c12 | 99 | – | –
26 | Cc1onc(O)c1C[C@H](N)C(=O)O | – | – | Activity (LRM55): 95%
27 | CCOC(=O)c1noc(C)c1/C(C)=N/NS(=O)(=O)c1ccccc1 | – | 96 | –
28 | N[C@@H](Cc1c(C(=O)O)noc1CCc1ccccc1)C(=O)O | – | 70 | –
29 | C/C(=N\Nc1ccccc1[N+](=O)[O-])c1c(C(=O)O)noc1C | 97 | – | –
30 | Cc1onc(C(=O)O)c1C[C@H](N)C(=O)O | – | 98 | –
31 | CCOC(=O)c1noc(C)c1/C(C)=N/NC(N)=O | – | 103 | –
32 | Cc1onc(C(=O)O)c1CC(N)C(=O)O (racemic) | – | 101 | –
33 | Cc1nn(-c2cc(C(F)(F)F)cc(C(F)(F)F)c2)c(=O)c2noc(C)c12 | 82 | – | inhibition [2]: 18%
